In brackets after ≈: the same amount, converted by molar mass. Activity calls are given as the source filed them. The calls are words filed in the database; no cut-off is given here.
Legend:
[1] = tested on: Staphylococcus aureus; test: Antibacterial activity against Staphylococcus aureus ATCC 29213 after 16 hrs by agar dilution method; assay type: functional; conditions: ATCC 29213, 16 h
Procedure, shortened: (§1)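 Agar dilution in LB agar with compound (from methanol solutions) at final 0.5–64 μg/ml per plate. Strains grown 16 h at 37 °C, 250 rpm in LB broth, adjusted to OD600 0.25±0.05, diluted 10^4-fold; 2 μl spotted per plate, incubated 16 h at 37 °C. MIC = lowest concentration with no visible colonies; at least two independent experiments. Linezolid and PTM as controls.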

[2] = tested on: Staphylococcus aureus; test: Antibacterial activity against methicillin-sensitive Staphylococcus aureus isolate 1 after 16 hrs by agar dilution method; assay type: functional; conditions: isolate 1, 16 h; procedure, shortened: as §1
[3] = tested on: Staphylococcus aureus; test: Antibacterial activity against methicillin-sensitive Staphylococcus aureus isolate 2 after 16 hrs by agar dilution method; assay type: functional; conditions: isolate 2, 16 h; procedure, shortened: as §1
[4] = tested on: Staphylococcus aureus; test: Antibacterial activity against methicillin-resistant Staphylococcus aureus isolate 3 after 16 hrs by agar dilution method; assay type: functional; conditions: isolate 3, 16 h; procedure, shortened: as §1
[5] = tested on: Staphylococcus aureus; test: Antibacterial activity against methicillin-resistant Staphylococcus aureus isolate 4 after 16 hrs by agar dilution method; assay type: functional; conditions: isolate 4, 16 h; procedure, shortened: as §1
[6] = tested on: Staphylococcus aureus; test: Antibacterial activity against methicillin-resistant Staphylococcus aureus isolate 5 after 16 hrs by agar dilution method; assay type: functional; conditions: isolate 5, 16 h; procedure, shortened: as §1
[7] = tested on: Staphylococcus aureus; test: Antibacterial activity against methicillin-resistant Staphylococcus aureus isolate 6 after 16 hrs by agar dilution method; assay type: functional; conditions: isolate 6, 16 h; procedure, shortened: as §1
[8] = tested on: Staphylococcus aureus; test: Antibacterial activity against methicillin-resistant Staphylococcus aureus infected in C57BL/6J mouse assessed as reduction in bacterial load in blood at 50 mg/kg, ip administered 1 and 5 hrs postinfection and measured at 12 hrs post bacterial infection; assay type: functional, organism-based
Procedure, shortened: (§2)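 Female C57BL/6J mice, 6–8 weeks, 18–21 g, infected ip with 2 × 10^7 CFU MRSA in 0.2 ml saline with 5% hog gastric mucin. Dosed ip 50 mg/kg at 1 and 5 h post-infection; test agents at 5 mg/mL in 12.5% DMSO/30% propanediol/30% PEG400/27.5% saline, vancomycin in saline, saline control. At 12 h blood and homogenized kidneys plated on LB agar overnight at 37 °C for CFU; n = 5, mean ± SEM, unpaired two-tailed t-test.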

[9] = tested on: Staphylococcus aureus; test: Antibacterial activity against methicillin-resistant Staphylococcus aureus infected in C57BL/6J mouse assessed as reduction in bacterial load in kidney at 50 mg/kg, ip administered 1 and 5 hrs postinfection and measured at 12 hrs post bacterial infection; assay type: functional, organism-based; procedure, shortened: as §2
[10] = tested on: Mus musculus; test: Toxicity in C57BL/6J mouse infected with methicillin-resistant Staphylococcus aureus assessed as effect on mouse body weight at 10 mg/kg, ip administered 1 and 5 hrs postinfection and measured for 7 days; assay type: organism-based; conditions: in vivo, 168 h
Procedure, shortened: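 Lethal peritonitis: female C57BL/6J mice, 6–8 weeks, 18–21 g, infected ip with 2 × 10^7 CFU MRSA in 0.5 ml saline with 5% (w/v) mucin. Treated ip 0.2 mL/mouse at 1 and 5 h post-infection (n = 5/group): 50 mg/kg at 5 mg/mL in 12.5% DMSO vehicle, or 10 mg/kg at 1 mg/mL in 2.5% DMSO/30% propanediol/30% PEG400/37.5% saline; vancomycin in saline, saline control. Checked twice daily for survival and body weight over 7 days.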

[11] = tested on: Staphylococcus aureus; test: Antibacterial activity against methicillin-resistant Staphylococcus aureus after 18 hrs in presence of 10% human serum by resazurin dye-based assay; assay type: functional
Procedure, shortened: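 One clinical MRSA strain grown to exponential phase (OD600 = 0.5), diluted to 10^6 CFU/ml in Mueller-Hinton broth; 100 μl compound dilutions mixed with 100 μl bacteria with or without 10% human serum, 18 h at 37 °C. Resazurin (0.66 mM, 50 μl) then added and read visually.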

Row | SMILES | MIC [1] | MIC [2] | MIC [3] | MIC [4] | MIC [5] | MIC [6] | MIC [7] | Activity [8] | Activity [9] | Activity [10] | MIC [11]
1 | C[C@]12C[C@@]34C=C(c5cccc(C(F)(F)F)c5)C(=O)[C@@](C)(CCC(=O)Nc5c(O)ccc(C(=O)O)c5O)[C@@H]3[C@H](C[C@H]1C4)O2 | 4 µg/mL (≈ 6.83 µM) | 4 µg/mL (≈ 6.83 µM) | 8 µg/mL (≈ 13.7 µM) | 8 µg/mL (≈ 13.7 µM) | 8 µg/mL (≈ 13.7 µM) | 8 µg/mL (≈ 13.7 µM) | 8 µg/mL (≈ 13.7 µM) | – | – | – | –
2 | C[C@]12C[C@@]34C=C(c5cccc(-c6ccccc6)c5)C(=O)[C@@](C)(CCC(=O)Nc5c(O)ccc(C(=O)O)c5O)[C@@H]3[C@H](C[C@H]1C4)O2 | 8 µg/mL (≈ 13.5 µM) | 8 µg/mL (≈ 13.5 µM) | 8 µg/mL (≈ 13.5 µM) | 8 µg/mL (≈ 13.5 µM) | 8 µg/mL (≈ 13.5 µM) | 8 µg/mL (≈ 13.5 µM) | 8 µg/mL (≈ 13.5 µM) | – | – | – | –
3 | C[C@]12C[C@@]34C=C(c5ccc(C=O)cc5)C(=O)[C@@](C)(CCC(=O)Nc5c(O)ccc(C(=O)O)c5O)[C@@H]3[C@H](C[C@H]1C4)O2 | 32 µg/mL (≈ 58.7 µM) | 16 µg/mL (≈ 29.3 µM) | 16 µg/mL (≈ 29.3 µM) | 32 µg/mL (≈ 58.7 µM) | 32 µg/mL (≈ 58.7 µM) | 32 µg/mL (≈ 58.7 µM) | 32 µg/mL (≈ 58.7 µM) | – | – | – | –
4 | CN[C@H](CC(C)C)C(=O)N[C@H]1C(=O)N[C@@H](CC(N)=O)C(=O)N[C@H]2C(=O)N[C@H]3C(=O)N[C@H](C(=O)N[C@H](C(=O)O)c4cc(O)cc(O)c4-c4cc3ccc4O)[C@H](O)c3ccc(c(Cl)c3)Oc3cc2cc(c3O[C@@H]2O[C@H](CO)[C@@H](O)[C@H](O)[C@H]2O[C@H]2C[C@](C)(N)[C@H](O)[C@H](C)O2)Oc2ccc(cc2Cl)[C@H]1O [VANCOMYCIN] | – | – | – | – | – | – | – | Active | Active | Non-Toxic | –
5 | Cc1cc(C)cc(C2=C[C@]34C[C@@H]5C[C@H](O[C@@]5(C)C3)[C@H]4[C@](C)(CCC(=O)Nc3c(O)ccc(C(=O)O)c3O)C2=O)c1 | 4 µg/mL (≈ 7.33 µM) | 4 µg/mL (≈ 7.33 µM) | 4 µg/mL (≈ 7.33 µM) | 4 µg/mL (≈ 7.33 µM) | 4 µg/mL (≈ 7.33 µM) | 4 µg/mL (≈ 7.33 µM) | 4 µg/mL (≈ 7.33 µM) | – | – | – | –
6 | COc1ccccc1C1=C[C@]23C[C@@H]4C[C@H](O[C@@]4(C)C2)[C@H]3[C@](C)(CCC(=O)Nc2c(O)ccc(C(=O)O)c2O)C1=O | 8 µg/mL (≈ 14.6 µM) | 8 µg/mL (≈ 14.6 µM) | 16 µg/mL (≈ 29.2 µM) | 16 µg/mL (≈ 29.2 µM) | 16 µg/mL (≈ 29.2 µM) | 16 µg/mL (≈ 29.2 µM) | 16 µg/mL (≈ 29.2 µM) | – | – | – | –
7 | Cc1ccc(C2=C[C@]34C[C@@H]5C[C@H](O[C@@]5(C)C3)[C@H]4[C@](C)(CCC(=O)Nc3c(O)ccc(C(=O)O)c3O)C2=O)cc1 | 8 µg/mL (≈ 15 µM) | 8 µg/mL (≈ 15 µM) | 8 µg/mL (≈ 15 µM) | 8 µg/mL (≈ 15 µM) | 16 µg/mL (≈ 30.1 µM) | 16 µg/mL (≈ 30.1 µM) | 16 µg/mL (≈ 30.1 µM) | – | – | – | –
8 | CC(=O)NC[C@H]1CN(c2ccc(N3CCOCC3)c(F)c2)C(=O)O1 [LINEZOLID] | 1 µg/mL (≈ 2.96 µM) | 1 µg/mL (≈ 2.96 µM) | 1 µg/mL (≈ 2.96 µM) | 1 µg/mL (≈ 2.96 µM) | 1 µg/mL (≈ 2.96 µM) | 1 µg/mL (≈ 2.96 µM) | 1 µg/mL (≈ 2.96 µM) | – | – | – | –
9 | C[C@]12C[C@@]34C=C(c5ccc6ccccc6c5)C(=O)[C@@](C)(CCC(=O)Nc5c(O)ccc(C(=O)O)c5O)[C@@H]3[C@H](C[C@H]1C4)O2 | 8 µg/mL (≈ 14.1 µM) | 8 µg/mL (≈ 14.1 µM) | 8 µg/mL (≈ 14.1 µM) | 8 µg/mL (≈ 14.1 µM) | 8 µg/mL (≈ 14.1 µM) | 8 µg/mL (≈ 14.1 µM) | 8 µg/mL (≈ 14.1 µM) | – | – | – | –
10 | C[C@]12C[C@@]34C=C(c5cccc(OC(F)(F)F)c5)C(=O)[C@@](C)(CCC(=O)Nc5c(O)ccc(C(=O)O)c5O)[C@@H]3[C@H](C[C@H]1C4)O2 | 8 µg/mL (≈ 13.3 µM) | 8 µg/mL (≈ 13.3 µM) | 8 µg/mL (≈ 13.3 µM) | 8 µg/mL (≈ 13.3 µM) | 8 µg/mL (≈ 13.3 µM) | 8 µg/mL (≈ 13.3 µM) | 8 µg/mL (≈ 13.3 µM) | – | – | – | –
11 | C[C@]12C[C@@]34C=CC(=O)[C@@](C)(CCC(=O)Nc5c(O)ccc(C(=O)O)c5O)[C@@H]3[C@H](C[C@H]1C4)O2 | 0.5 µg/mL (≈ 1.13 µM) | 0.5 µg/mL (≈ 1.13 µM) | 0.5 µg/mL (≈ 1.13 µM) | 0.5 µg/mL (≈ 1.13 µM) | 1 µg/mL (≈ 2.27 µM) | 1 µg/mL (≈ 2.27 µM) | 1 µg/mL (≈ 2.27 µM) | Active | Active | – | 8 µg/mL

Reference: ChEMBL document CHEMBL4257590, “Semisynthesis of Platensimycin Derivatives with Antibiotic Activities in Mice via Suzuki-Miyaura Cross-Coupling Reactions” (J Med Chem, 2018)
